From PMC7047882 (Archives of biochemistry and biophysics, 2019)
Where two headings read alike, the source gives them in different places.

How the values were obtained:
bovine brain tubulin [1] = biological target: T1, bovine brain tubulin (Bos taurus, UniProt P81947+Q6B856); assay: biochemical; type: binding; details: for inhibition at 30 µM: pH 6.9, read-out: Effect on DZA binding (% inhibition ± SE)
bovine brain tubulin [2] = biological target: T1, bovine brain tubulin; assay: Turbidity development; type: biochemical
Procedure, shortened: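 Electrophoretically homogeneous bovine brain tubulin, without the gel-filtration step used for the binding studies. Reactions were run in glass vessels in 0.1 M Mes, brought to pH 6.5 or 6.9 with NaOH, with MgCl2 (for example 2 mM, 22 °C). Test compounds were added from dimethyl sulfoxide stocks, with the same dimethyl sulfoxide concentration in controls. The read-out was turbidity development.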

cultured cancer cells = details: cited from earlier work
bovine brain tubulin [3] = biological target: T1, bovine brain tubulin; assay: Recovery of compound-induced aberrant tubulin polymer by centrifugation; type: biochemical; details: for tubulin recovery by centrifugation (in words): pH 6.9, 2 mM MgCl2, 22 °C
Procedure, shortened: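 Electrophoretically homogeneous bovine brain tubulin, without gel filtration, was used. Reaction mixtures contained 0.1 M Mes (pH 6.9 or 6.5, adjusted with NaOH) with 2 mM MgCl₂ at 22 °C. The test compound was added from dimethyl sulfoxide stocks, and controls received equal dimethyl sulfoxide. Reactions were run in glass vessels, and aberrant polymer was harvested by centrifugation and read as tubulin in pellets.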

tubulin [4] = details: cited from earlier work
tubulin [5] = details: cited from earlier work; remark: listed apart in the source
tubulin [6] = details: cited from earlier work; remark: listed apart in the source

T1 sequence (Q6B856 whole entry): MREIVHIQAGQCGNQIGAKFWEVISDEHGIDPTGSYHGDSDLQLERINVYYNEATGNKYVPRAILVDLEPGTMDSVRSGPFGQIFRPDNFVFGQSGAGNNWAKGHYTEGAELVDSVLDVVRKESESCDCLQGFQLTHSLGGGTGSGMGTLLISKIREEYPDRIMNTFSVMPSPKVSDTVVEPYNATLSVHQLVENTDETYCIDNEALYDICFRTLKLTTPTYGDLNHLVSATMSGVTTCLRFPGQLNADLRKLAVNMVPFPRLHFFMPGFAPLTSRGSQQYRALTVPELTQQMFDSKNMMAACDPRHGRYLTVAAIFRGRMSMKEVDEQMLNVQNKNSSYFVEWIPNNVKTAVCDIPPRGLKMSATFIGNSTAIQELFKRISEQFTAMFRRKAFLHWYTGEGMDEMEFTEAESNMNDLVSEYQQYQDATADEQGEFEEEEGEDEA
T1 sequence (P81947 whole entry): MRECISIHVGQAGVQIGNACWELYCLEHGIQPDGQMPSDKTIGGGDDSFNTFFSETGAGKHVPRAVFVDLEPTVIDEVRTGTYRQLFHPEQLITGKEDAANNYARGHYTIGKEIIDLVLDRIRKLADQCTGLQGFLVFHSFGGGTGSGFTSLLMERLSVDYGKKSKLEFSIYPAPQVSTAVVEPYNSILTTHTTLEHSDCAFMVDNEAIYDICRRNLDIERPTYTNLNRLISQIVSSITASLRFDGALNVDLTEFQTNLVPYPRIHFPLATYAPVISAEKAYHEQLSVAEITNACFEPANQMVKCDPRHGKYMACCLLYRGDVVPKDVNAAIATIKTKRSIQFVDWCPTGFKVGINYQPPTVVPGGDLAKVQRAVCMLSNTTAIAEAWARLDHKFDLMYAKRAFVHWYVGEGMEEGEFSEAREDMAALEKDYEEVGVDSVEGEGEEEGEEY

COc1ccc(/C=C\c2cc(OC)c(OC)c(OC)c2)cc1O [Combretastatin A-4, combretastatin A-4]
inhibition at 30 µM (bovine brain tubulin [1]): 17 ± 3%

COc1ccc(C[C@H]2NC(=O)/C=C/C[C@@H]([C@H](C)[C@H]3O[C@@H]3c3ccccc3)OC(=O)[C@H](CC(C)C)OC(=O)[C@H](C)CNC2=O)cc1Cl [Cryptophycin 1, cryptophycin 1]
maximal inhibition of [^3H]DZA binding (bovine brain tubulin [1]; preincubated tubulin, near maximal with 3 μM compound): 50-60% | turbidity development (in words) (bovine brain tubulin [2]; most conditions examined): little turbidity development | IC50 values for cultured cancer cells (in words) (cultured cancer cells): picomolar

CC[C@H](C)[C@@H]([C@@H](CC(=O)N1CCC[C@H]1[C@H](OC)[C@@H](C)C(=O)N[C@@H](Cc1ccccc1)c1nccs1)OC)N(C)C(=O)[C@@H](NC(=O)[C@H](C(C)C)N(C)C)C(C)C [D10, dolastatin 10]
inhibition of [^3H]DZA binding to tubulin (in words) (bovine brain tubulin [1]; without a tubulin preincubation): inhibition was negligible | tubulin recovery by centrifugation (in words) (bovine brain tubulin [3]; 10 and 20 μM compound): even larger amounts | turbidity development (in words) (bovine brain tubulin [2]; all conditions examined): Extensive turbidity development

CC(C)[C@H](O)C(=O)N[C@H]1Cc2ccc3c(c2)[C@]24C5=C(N=C(O5)[C@H](C(C)C)NC1=O)c1nc(Cl)c(o1)-c1c(Cl)[nH]c5cccc(c15)-c1cccc2c1N[C@@H]4O3 [DZA, diazonamide A]
inhibition of [^3H]DZA binding to tubulin (in words) (bovine brain tubulin [1]): no inhibition of binding | tubulin recovery by centrifugation (in words) (bovine brain tubulin [3]; 10 and 20 μM compound): large amounts | tubulin recovered in pellets (in words) (bovine brain tubulin [3]; pH 6.5, 2 mM MgCl2, 22 °C): almost all the tubulin | turbidity development (in words) (bovine brain tubulin [2]; 0.1 M Mes (pH 6.5), 2 mM MgCl2, 22 °C): differed little from that with D10 | inhibition of binding of [^3H]vinblastine to tubulin (in words) (tubulin [4]): no inhibition | inhibition of binding of [^3H]D10 to tubulin (in words) (tubulin [5]): no inhibition | inhibition of tubulin assembly (in words) (tubulin [6]): potent inhibitor

CN[C@H](C(=O)N[C@H](C(=O)N(C)[C@H](/C=C(\C)C(=O)O)C(C)C)C(C)(C)C)C(C)(C)c1cn(C)c2ccccc12 [Hemiasterlin, hemiasterlin]
inhibition at 30 µM (bovine brain tubulin [1]): 43 ± 3% | tubulin recovery by centrifugation (in words) (bovine brain tubulin [3]; 20 μM compound): a moderate amount

COc1cc2cc(c1Cl)N(C)C(=O)C[C@H](OC(=O)[C@H](C)N(C)C(C)=O)[C@]1(C)O[C@H]1[C@H](C)[C@@H]1C[C@@](O)(NC(=O)O1)[C@H](OC)/C=C/C=C(\C)C2 [Maytansine, maytansine]
inhibition at 30 µM (bovine brain tubulin [1]): 9.2 ± 6%

CC[C@]1(O)C[C@@H]2CN(CCc3c([nH]c4ccccc34)[C@@](C(=O)OC)(c3cc4c(cc3OC)N(C)[C@H]3[C@@](O)(C(=O)OC)[C@H](OC(C)=O)[C@]5(CC)C=CCN6CC[C@]43[C@@H]65)C2)C1 [Vinblastine, vinblastine]
inhibition of [^3H]DZA binding to tubulin (in words) (bovine brain tubulin [1]): absolutely no inhibitory effect | Effect on DZA binding (% enhancement ± SE; indicated by E before the value) (bovine brain tubulin [1]; pH 6.9): E 11 ± 5% | tubulin recovery by centrifugation (in words) (bovine brain tubulin [3]; 20 μM compound): even larger amounts
